Measurements published in ChEMBL document CHEMBL1129483, “Antitumor 2-(aminocarbonyl)-1,2-bis(methylsulfonyl)-1-(2-chloroethyl)- hydrazines” (1996).
Where “and” joins values, the source holds several entries; their conditions need not be identical. Equal values may be shown once.

How the values were obtained:
Format in all cases: functional
Mus musculus [1] = test: Average survival time of treated /control mice*100 was determined at a daily dose of 5 mg/kg
How it was run: (§1)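 L1210 leukemia cells kept by serial passage in culture. 10^5 cells given ip to CD2F1 mice. Drug in 100% DMSO given ip once daily for 6 days starting 24 h after implant. 5–10 mice per group, with vehicle-treated controls. %T/C is average survival time of treated mice over controls ×100. 60-day survivors (cures) are excluded from the calculation.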

Mus musculus [2] = test: Average survival time of treated /control mice*100 was determined at a daily dose of 15 mg/kg; how it was run: as §1
Mus musculus [3] = test: Average percent change in body weight from onset to termination of therapy at dose 5(mg/kg)
How it was run: (§2)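 CD2F1 mice implanted ip with 10^5 L1210 leukemia cells (kept by serial passage in culture and periodic ip passage in donor mice). Drug given ip in 100% DMSO, at most 0.025 mL, once daily for 6 consecutive days starting 24 h after implantation. Groups of 5–10 mice; vehicle-treated tumor-bearing controls. Body weight change is the average percent from onset to termination of therapy, used as a toxicity index.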

Mus musculus [4] = test: Average percent change in body weight from onset to termination of therapy at dose 15(mg/kg); how it was run: as §2
Mus musculus [5] = test: %60 day survivors were determined for the compound as the mouse […] at dose 15 mg/kg
How it was run: (§3)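 L1210 leukemia cells kept by serial passage in culture. 10^5 cells given ip to CD2F1 mice. Drug in 100% DMSO, at most 0.025 mL, given ip once daily for 6 consecutive days starting 24 h after implant. 5–10 mice per group, with vehicle-treated tumor-bearing controls. Value is the percentage of mice alive and symptom-free 60 days after tumor implant.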

Mus musculus [6] = test: Average survival time of treated /control mice*100 was determined at a daily dose of 10 mg/kg; how it was run: as §1
Mus musculus [7] = test: Average percent change in body weight from onset to termination of therapy at dose 10(mg/kg); how it was run: as §2
Mus musculus [8] = test: Average survival time of treated /control mice*100 was determined at a daily dose of 25 mg/kg; how it was run: as §1
Mus musculus [9] = test: Average percent change in body weight from onset to termination of therapy at dose 25(mg/kg); how it was run: as §2
Mus musculus [10] = test: Average survival time of treated /control mice*100 was determined at a daily dose of 50 mg/kg; how it was run: as §1
Mus musculus [11] = test: Average survival time of treated /control mice*100 was determined at a daily dose of 150 mg/kg; how it was run: as §1
Mus musculus [12] = test: Average percent change in body weight from onset to termination of therapy at dose 20(mg/kg); how it was run: as §2
Mus musculus [13] = test: %60 day survivors were determined for the compound as the mouse […] at dose 100 mg/kg; how it was run: as §3
Mus musculus [14] = test: %60 day survivors were determined for the compound as the mouse […] at dose 150 mg/kg; how it was run: as §3
Mus musculus [15] = test: Average percent change in body weight from onset to termination of therapy at dose 150(mg/kg); how it was run: as §2
Mus musculus [16] = test: Average percent change in body weight from onset to termination of therapy at dose 100(mg/kg); how it was run: as §2
Mus musculus [17] = test: %60 day survivors were determined for the compound as the mouse […] at dose 50 mg/kg; how it was run: as §3
Mus musculus [18] = test: Average survival time of treated /control mice*100 was determined at a daily dose of 20 mg/kg; how it was run: as §1
Mus musculus [19] = test: Average percent change in body weight from onset to termination of therapy at dose 50(mg/kg); how it was run: as §2
Mus musculus [20] = test: %60 day survivors were determined for the compound as the mouse […] at dose 5 mg/kg; how it was run: as §3
Mus musculus [21] = test: %60 day survivors were determined for the compound as the mouse […] at dose 10 mg/kg; how it was run: as §3
Mus musculus [22] = test: Average percent change in body weight from onset to termination of therapy at dose 75(mg/kg); how it was run: as §2
Mus musculus [23] = test: %60 day survivors were determined for the compound as the mouse […] at dose 75 mg/kg; how it was run: as §3
Mus musculus [24] = test: %60 day survivors were determined for the compound as the mouse […] at dose 25 mg/kg; how it was run: as §3
Mus musculus [25] = test: %60 day survivors were determined for the compound as the mouse […] at dose 20 mg/kg; how it was run: as §3
Mus musculus [26] = test: Average survival time of treated /control mice*100 was determined at a daily dose of 100 mg/kg; how it was run: as §1
Mus musculus [27] = test: Average survival time of treated /control mice*100 was determined at a daily dose of 75 mg/kg; how it was run: as §1

SMILES | T/C (Mus musculus [1]) [%] | T/C (Mus musculus [2]) [%] | Change (Mus musculus [3]) [%] | Change (Mus musculus [4]) [%] | Survivors (Mus musculus [5]) [%] | T/C (Mus musculus [6]) [%] | Change (Mus musculus [7]) [%] | Change (Mus musculus [9]) [%] | Change (Mus musculus [12]) [%] | Change (Mus musculus [16]) [%] | Survivors (Mus musculus [17]) [%] | T/C (Mus musculus [18]) [%] | Change (Mus musculus [19]) [%] | Survivors (Mus musculus [21]) [%] | other results
CS(=O)(=O)N(CCCl)N(C(=O)NCCCCl)S(C)(=O)=O | 111 | 192 | -2.8 | -8.8 | 20 | 187 | -5.6 | – | – | – | – | – | – | – | –
CCOC(=O)C(Cc1ccccc1)NC(=O)N(N(CCCl)S(C)(=O)=O)S(C)(=O)=O (centres undefined) | 147 | 160 | -2.5 | -1.9 | – | 165 | -0.5 | -0.9 | -1.9 | -2 | 60 | 174 | -2 | – | T/C (Mus musculus [8]): 177%; T/C (Mus musculus [10]): 225%; T/C (Mus musculus [11]): 169%; Survivors (Mus musculus [13]): 100%; Survivors (Mus musculus [14]): 20%; Change (Mus musculus [15]): -5%
C=CCNC(=O)N(N(CCCl)S(C)(=O)=O)S(C)(=O)=O | 184 | – | -1.6 | -2.9 | 100 | 394 | -2.1 | – | – | – | – | – | – | 40 | Survivors (Mus musculus [20]): 20%
CCOC(=O)C(C)NC(=O)N(N(CCCl)S(C)(=O)=O)S(C)(=O)=O (centres undefined) | 170 | 185 | -2 | -0.5 | – | 178 | -1.4 | -2.5 | -1.5 | -2.5 | 100 | 227 | -3.3 | 20 | T/C (Mus musculus [8]): 239%; Change (Mus musculus [22]): -2.5%; Survivors (Mus musculus [23]): 80%; Survivors (Mus musculus [24]): 60%
CS(=O)(=O)N(CCCl)N(C(=O)NCCCl)S(C)(=O)=O | – | 216 | – | -4 | 80 | – | -4.7 | – | -10.4 | – | – | 239 | – | 100 | Survivors (Mus musculus [25]): 80%
CNC(=O)N(N(CCCl)S(C)(=O)=O)S(C)(=O)=O [LAROMUSTINE] | 234 | – | 9.9 | -2.1 | 100 | – | -5.6 | – | – | – | – | – | – | 100 | Survivors (Mus musculus [20]): 40%
CCOC(=O)CNC(=O)N(N(CCCl)S(C)(=O)=O)S(C)(=O)=O | 151 | 202 | -1.5 | -0.5 | – | 202 | -1.4 | -0.5 | -3.7 | -4 | 80 | – | -2.5 | 20 | T/C (Mus musculus [26]): 115%; T/C (Mus musculus [27]): 119%; Change (Mus musculus [22]): -1.5%; Survivors (Mus musculus [25]): 20%; Survivors (Mus musculus [23]): 60%; Survivors (Mus musculus [24]): 100%; T/C (Mus musculus [18]; 20 mg/kg): 191% and 138%
